# Where “and” joins values, the source holds several entries; their conditions need not be identical. Equal values may be shown once.
# Key:
# [1] = molecular target: Estrogen receptor (Bos taurus) (UniProt Q9XSB5+P49884); experiment: In vitro inhibition of 1*10e-9 M [3H]estradiol binding to Estrogen receptor of calf uterine cytosol at 1*10e-5 M; type: protein assay
# In short: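 Competition of [3H]estradiol binding in calf uterine cytosol (final protein 5 mg/mL); bound and free ligand separated by dextran-coated charcoal; percent inhibition of binding reported.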
# Mus musculus [2] = experiment: Animals without tumor after the test against the ADJ/PC6 Plasmacytoma cells of the BALB/C mouse at a dose of 15 mg/kg after 38 days was determined in vivo; type: functional, organism-based; set-up: dose 15 mg/kg
# Mus musculus [3] = experiment: Animals without tumor after the test against the ADJ/PC6 Plasmacytoma cells of the BALB/C mouse at a dose of 20 mg/kg after 37 days was determined in vivo; type: functional, organism-based; set-up: dose 20 mg/kg
# Mus musculus [4] = experiment: Animals without tumor after the test against the ADJ/PC6 Plasmacytoma cells of the BALB/C mouse at a dose of 20 mg/kg after 38 days was determined in vivo; type: functional, organism-based; set-up: dose 20 mg/kg
# Mus musculus [5] = experiment: Number of deaths against the ADJ/PC6 Plasmacytoma cells of the BALB/C mouse at a dose of 15 mg/kg after 38 days was determined in vivo; type: functional, organism-based; set-up: dose 15 mg/kg
# Mus musculus [6] = experiment: Number of deaths against the ADJ/PC6 Plasmacytoma cells of the BALB/C mouse at a dose of 20 mg/kg after 37 days was determined in vivo; Value denoted as dead/test = 2/10; type: functional, organism-based; set-up: dose 20 mg/kg
# Mus musculus [7] = experiment: Number of deaths against the ADJ/PC6 Plasmacytoma cells of the BALB/C mouse at a dose of 20 mg/kg after 38 days was determined in vivo; type: functional, organism-based; set-up: dose 20 mg/kg
# Mus musculus [8] = experiment: Antitumor activity against the ADJ/PC6 Plasmacytoma cells of the BALB/C mouse at a dose of 15 mg/kg after 38 days was determined in vivo; Value denoted as dead/test = 1/10; type: functional, organism-based; set-up: dose 15 mg/kg
# In short: (§1)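 Female Balb/C mice, 14–18 g, inoculated subcutaneously with 5 × 10^6 ADJ/PC6 cells in 0.1 mL PBS (day 0). Compounds suspended in olive oil, given intraperitoneally as a single dose (day 1) or triple dose (days 1, 2, 3). Groups usually of 10 animals; cisplatin positive control. Test ran about 38 days; activity read as mean tumor volume as percent of untreated control (T/C, %).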
# Mus musculus [9] = experiment: Antitumor activity against the ADJ/PC6 Plasmacytoma cells of the BALB/C mouse at a dose of 20 mg/kg after 37 days was determined in vivo; type: functional, organism-based; set-up: dose 20 mg/kg; in short: as §1
# Mus musculus [10] = experiment: Antitumor activity against the ADJ/PC6 Plasmacytoma cells of the BALB/C mouse at a dose of 20 mg/kg after 38 days was determined in vivo; Value denoted as dead/test = 0/10; type: functional, organism-based; set-up: dose 20 mg/kg; in short: as §1
# Rattus norvegicus [11] = experiment: Compound was tested for the increase in life span of L5222 Leukemia implanted rat at dose 20(60) mg/kg; type: functional, organism-based
# In short: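 BD IX rats, 3–6 months old, half female and half male, six per dose group, given 1 × 10^6 L 5222 cells in 1.0 mL physiological saline intraperitoneally (day 0). Complex dissolved in olive oil at 1 mg/mL; three injections on days 1, 2, 3 or 1, 5, 9. Scored as percent increased life span (ILS).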
# Rattus norvegicus [12] = experiment: Compound was tested for the survival against L5222 Leukemia implanted rat at dose 20(60) mg/kg; type: functional, organism-based
# In short: (§2)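 BD IX rats (3–6 months old, half female, half male), six per dose group, given 1 × 10^6 L 5222 cells in 1.0 mL physiological saline i.p. on day 0. The complex was in olive oil at a final 1 mg/mL and given i.p. as three injections, on days 1, 2, 3 or days 1, 5, 9. Read-out is median survival day and percent ILS.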
# ADJ/PC6 = experiment: In vitro incorporation of the [3H]thymidine into the ADJ/PC6 Plasmacytoma cells; type: functional, cell-based; conditions: Mus musculus
# In short: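 ADJ/PC6 tumor taken from passaged female Balb/C mice, minced and gently dispersed, then suspended in Eagle's MEM with 5% heat-inactivated horse serum, Hepes (5 mg/mL) and 0.1% Pluronic F 68, and filtered through gauze. Cells incubated 3 h at 37 °C with shaking, then pulsed with 1 μCi [methyl-3H]thymidine for 2 h. Ice-cold PBS stop, saline washes, sonication. Triplicates.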
# MDA-MB-231 = experiment: In vitro incorporation of [3H]thymidine into hormone-independent MDA-MB 231 breast cancer cells; type: functional, cell-based; conditions: Homo sapiens
# In short: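 MDA-MB 231 cells grown in McCoy 5a with 10% newborn calf serum and gentamycin, switched to 5% serum 1 h before the experiment. Compounds added from fresh 1000-fold Me2SO concentrates (final solvent 0.1%). [3H]Thymidine incorporation into TCA-precipitable material measured. Mean of triplicates.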
# Mus musculus [13] = experiment: Animals without tumor after the test against the ADJ/PC6 Plasmacytoma cells of the BALB/C mouse at a dose of 8 mg/kg after 37 days was determined in vivo; type: functional, organism-based; set-up: dose 8 mg/kg
# Mus musculus [14] = experiment: Number of deaths against the ADJ/PC6 Plasmacytoma cells of the BALB/C mouse at a dose of 8 mg/kg after 37 days was determined in vivo; type: functional, organism-based; set-up: dose 8 mg/kg
# Mus musculus [15] = experiment: Antitumor activity against the ADJ/PC6 Plasmacytoma cells of the BALB/C mouse at a dose of 8 mg/kg after 37 days was determined in vivo; type: functional, organism-based; set-up: dose 8 mg/kg; in short: as §1
# Rattus norvegicus [16] = experiment: Compound was tested for the survival against L5222 Leukemia implanted rat at dose 3.5(10.5)mg/kg; type: functional, organism-based; in short: as §2
# Rattus norvegicus [17] = experiment: Compound was tested for the survival against L5222 Leukemia implanted rat at dose 3.5(10.5) mg/kg; type: functional, organism-based; in short: as §2
Substance,inhibition [1],Activity (Mus musculus [2]),Activity (Mus musculus [3]),Activity (Mus musculus [4]),Deaths (Mus musculus [5]),Deaths (Mus musculus [6]),Deaths (Mus musculus [7]),T/C (Mus musculus [8]) [%],T/C (Mus musculus [9]) [%],T/C (Mus musculus [10]) [%],ILS (Rattus norvegicus [11]) [%],Median day of survival (Rattus norvegicus [12]),ID50 (ADJ/PC6) [µM],ID50 (MDA-MB-231) [µM],Activity (Mus musculus [13]),Deaths (Mus musculus [14]),T/C (Mus musculus [15]) [%],Median day of survival (Rattus norvegicus [16]),Median day of survival (Rattus norvegicus [17])
"(+) R,R-dichloro-[1,2-bis(4-hydroxyphenyl)ethylenediamine]platinum (II)",11% and 13.7% and 9.7%,7,8,7,1,2,0,1,0,0,175,18,–,–,–,–,–,–,–
CISPLATIN,–,–,–,–,–,–,–,–,–,–,–,–,9.5,0.65,10,0,0,14.5,17.5
